Tests used:
[1] = biological target: Aldo-keto reductase family 1 member B1 (Bos taurus) (UniProt P16116); test: In vitro inhibition of aldose reductase from the partially purified bovine lens at 10e-5 M concentration
In short: (§1)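 Bovine lens aldose reductase, partially purified, assayed spectrophotometrically following Hayman and Kinoshita. Each compound was tested at three concentrations, routinely in duplicate.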

[2] = biological target: Aldo-keto reductase family 1 member B1 (Bos taurus) (UniProt P16116); test: In vitro inhibition of aldose reductase from the partially purified bovine lens at 10e-6 M concentration; in short: as §1
[3] = biological target: Aldo-keto reductase family 1 member B1 (Bos taurus) (UniProt P16116); test: In vitro inhibition of aldose reductase from the partially purified bovine lens at 10e-7 M concentration; in short: as §1
Rattus norvegicus [4] = test: In vivo inhibition of polyol accumulation in galactosemic rat diaphragm at dose 96 mg/kg administered perorally; format: functional; details: route oral
In short: (§2)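 Rats received a diet of 20% galactose for 4 days, with compound mixed into the diet. Galactitol was measured in trichloroacetic acid extracts of lens, sciatic nerve and diaphragm by a modified Kraml–Cosyns method. Values are % reduction versus galactosemic controls, compared by Dunnett's multiple comparison.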

Rattus norvegicus [5] = test: In vivo inhibition of polyol accumulation in galactosemic rat diaphragm at dose 99 mg/kg administered perorally; format: functional; details: route oral; in short: as §2
Rattus norvegicus [6] = test: In vivo inhibition of polyol accumulation in galactosemic rat nerve at dose 99 mg/kg administered perorally; format: functional; details: route oral; in short: as §2
Rattus norvegicus [7] = test: In vivo inhibition of polyol accumulation in galactosemic rat diaphragm at dose 105 mg/kg administered perorally; format: functional; details: route oral; in short: as §2
Rattus norvegicus [8] = test: In vivo inhibition of polyol accumulation in galactosemic rat nerve at dose 105 mg/kg administered perorally; format: functional; details: route oral; in short: as §2
Rattus norvegicus [9] = test: In vivo inhibition of polyol accumulation in galactosemic rats diaphragm; format: functional; details: read-out: ID50 (the source's name)
Rattus norvegicus [10] = test: In vivo inhibition of polyol accumulation in galactosemic rats lens; format: functional; details: Lens of camera-type eye, read-out: ID50 (the source's name)
Rattus norvegicus [11] = test: In vivo inhibition of polyol accumulation in galactosemic rats nerve; format: functional; details: read-out: ID50 (the source's name)
Rattus norvegicus [12] = test: In vivo inhibition of polyol accumulation in galactosemic rat diaphragm at dose 6 mg/kg administered perorally; format: functional; details: route oral; in short: as §2
Rattus norvegicus [13] = test: In vivo inhibition of polyol accumulation in galactosemic rat nerve at dose 6 mg/kg administered perorally; format: functional; details: route oral; in short: as §2
Rattus norvegicus [14] = test: In vivo inhibition of polyol accumulation in galactosemic rat diaphragm at dose 90 mg/kg administered perorally; format: functional; details: route oral; in short: as §2
Rattus norvegicus [15] = test: In vivo inhibition of polyol accumulation in galactosemic rat nerve at dose 90 mg/kg administered perorally; format: functional; details: route oral; in short: as §2
Rattus norvegicus [16] = test: In vivo inhibition of polyol accumulation in galactosemic rat nerve at dose 151 mg/kg administered perorally; format: functional; details: route oral; in short: as §2
Rattus norvegicus [17] = test: In vivo inhibition of polyol accumulation in galactosemic rat nerve at dose 78 mg/kg administered perorally; format: functional; details: route oral; in short: as §2
Rattus norvegicus [18] = test: In vivo inhibition of polyol accumulation in galactosemic rat diaphragm at dose 83 mg/kg administered perorally; format: functional; details: route oral; in short: as §2
Rattus norvegicus [19] = test: In vivo inhibition of polyol accumulation in galactosemic rat nerve at dose 83 mg/kg administered perorally; format: functional; details: route oral; in short: as §2
Rattus norvegicus [20] = test: In vivo inhibition of polyol accumulation in galactosemic rat diaphragm at dose 135 mg/kg administered perorally; format: functional; details: route oral; in short: as §2
Rattus norvegicus [21] = test: In vivo inhibition of polyol accumulation in galactosemic rat diaphragm at dose 112 mg/kg administered perorally; format: functional; details: route oral; in short: as §2
Rattus norvegicus [22] = test: In vivo inhibition of polyol accumulation in galactosemic rat nerve at dose 112 mg/kg administered perorally; format: functional; details: route oral; in short: as §2
Rattus norvegicus [23] = test: In vivo inhibition of polyol accumulation in galactosemic rat lens at dose 93 mg/kg administered perorally; format: functional, Lens of camera-type eye; details: route oral; in short: as §2
Rattus norvegicus [24] = test: In vivo inhibition of polyol accumulation in galactosemic rat nerve at dose 93 mg/kg administered perorally; format: functional; details: route oral; in short: as §2
Rattus norvegicus [25] = test: In vivo inhibition of polyol accumulation in galactosemic rat diaphragm at dose 97 mg/kg administered perorally; format: functional; details: route oral; in short: as §2
Rattus norvegicus [26] = test: In vivo inhibition of polyol accumulation in galactosemic rat nerve at dose 97 mg/kg administered perorally; format: functional; details: route oral; in short: as §2
Rattus norvegicus [27] = test: In vivo inhibition of polyol accumulation in galactosemic rat diaphragm at dose 82 mg/kg administered perorally; format: functional; details: route oral; in short: as §2
Rattus norvegicus [28] = test: In vivo inhibition of polyol accumulation in galactosemic rat nerve at dose 82 mg/kg administered perorally; format: functional; details: route oral; in short: as §2
Rattus norvegicus [29] = test: In vivo inhibition of polyol accumulation in galactosemic rat diaphragm at dose 102 mg/kg administered perorally; format: functional; details: route oral; in short: as §2

| SMILES | inhibition [1] | inhibition [2] | inhibition [3] | further results |
| --- | --- | --- | --- | --- |
| Cc1nc(NCC2CCCCC2)c(C#N)c(=O)n1CC(=O)O | 93% | 91% | 72% | – |
| CSc1nc(-c2ccccc2)nc(OCC(=O)O)c1C#N | 92% | 87% | 75% | Reduction (Rattus norvegicus [4]): 55% |
| CC(C)(C)c1nc(OCC(=O)O)c(C#N)c(SCc2ccc(Br)cc2F)n1 | 98% | 93% | 93% | Reduction (Rattus norvegicus [5]): 47%; Reduction (Rattus norvegicus [6]): 28% |
| CC(C)(C)c1nc(OCC(=O)O)c(C#N)c(SCC2CCCCC2)n1 | 97% | 96% | 88% | Reduction (Rattus norvegicus [7]): 60%; Reduction (Rattus norvegicus [8]): 70% |
| COc1ccc2c(C(=S)N(C)CC(=O)O)cccc2c1C(F)(F)F [TOLRESTAT] | – | – | – | ED50 (Rattus norvegicus [9]): 1.5 mg/kg; ED50 (Rattus norvegicus [10]): 178 mg/kg; ED50 (Rattus norvegicus [11]): 8 mg/kg; Reduction (Rattus norvegicus [12]): 90%; Reduction (Rattus norvegicus [13]): 53% |
| N#Cc1c(OCC(=O)O)nc(-c2cccc3ccccc23)nc1-c1ccccc1 | 79% | 76% | 53% | – |
| CSc1nc(C(C)C)n(CC(=O)O)c(=O)c1C#N | 96% | 96% | 94% | – |
| CSc1nc(C2CCCCC2)n(CC(=O)O)c(=O)c1C#N | 98% | – | 89% | Reduction (Rattus norvegicus [14]): 42%; Reduction (Rattus norvegicus [15]): 47% |
| CC(C)Sc1nc(C(C)C)n(CC(=O)O)c(=O)c1C#N | 96% | 97% | 91% | – |
| Cc1nc(NCc2cccnc2)cc(=O)n1CC(=O)O | 53% | 18% | – | – |
| N#Cc1c(-c2ccccc2)nc(-c2cccc3c(Br)cccc23)n(CC(=O)O)c1=O | 82% | 71% | 22% | – |
| CSc1nc(C2CCCCC2)n(CC(=O)O)c(=O)c1S(=O)(=O)c1ccccc1 | 3% | 0% | – | – |
| Cc1nc(NCc2ccccc2)c(C#N)c(=O)n1CC(=O)O | 96% | 90% | 76% | – |
| Cc1nc(N2CCN(Cc3ccccc3)CC2)c(C#N)c(=O)n1CC(=O)O | 92% | 89% | 64% | – |
| Cc1nc(NCc2cccnc2)c(C#N)c(=O)n1CC(=O)O | 88% | 90% | 30% | – |
| COC(=O)c1c(OCC(=O)O)nc(C(C)(C)C)nc1SC | 13% | 2% | – | – |
| Cc1nc(-c2cccc3ccccc23)nc(OCC(=O)O)c1C#N | 93% | 85% | 46% | – |

| SMILES | inhibition [1] | inhibition [2] | inhibition [3] | further results |
| --- | --- | --- | --- | --- |
| N#Cc1c(Cc2cccc3ccccc23)nc(-c2cccc3c(Br)cccc23)n(CC(=O)O)c1=O | 93% | 85% | 46% | Reduction (Rattus norvegicus [16]): 30% |
| CSc1nc(C(C)C)nc(OCC(=O)O)c1C#N | 98% | 97% | 88% | Reduction (Rattus norvegicus [17]): 37% |
| CSc1nc(CC(C)(C)C)nc(OCC(=O)O)c1C#N | 95% | 96% | 85% | – |
| CSc1nc(C(C)(C)C)nc(OCC(=O)O)c1C#N | 89% | 88% | 82% | Reduction (Rattus norvegicus [18]): 32%; Reduction (Rattus norvegicus [19]): 35% |
| CSc1nc(C)n(CC(=O)O)c(=O)c1C#N | 86% | 84% | 74% | – |
| COC(=O)c1c(SC)nc(C2CCCCC2)n(CC(=O)O)c1=O | 5% | 1% | – | – |
| CC(C)(C)c1nc(OCC(=O)O)c(C#N)c(SCc2ccc(Br)cc2)n1 | 95% | 95% | 95% | Reduction (Rattus norvegicus [20]): 58% |
| CSc1nc(C(C)(C)C)nc(OCC(=O)O)c1C(N)=O | 81% | 42% | 10% | – |
| Cc1nc(N2CCC(Cc3ccccc3)CC2)c(C#N)c(=O)n1CC(=O)O | 90% | 88% | 81% | – |
| Cc1nc(-c2ccccc2)nc(OCC(=O)O)c1C#N | 92% | 88% | 79% | – |
| CSc1nc(C)nc(OCC(=O)O)c1C#N | 90% | 84% | 55% | – |
| CCCCCCSc1nc(C(C)(C)C)nc(OCC(=O)O)c1C#N | – | – | – | Reduction (Rattus norvegicus [21]): 60%; Reduction (Rattus norvegicus [22]): 43% |
| N#Cc1c(SCc2ccc(Br)cc2F)nc(C2CCCCC2)n(CC(=O)O)c1=O | 96% | – | 92% | Reduction (Rattus norvegicus [23]): 15%; Reduction (Rattus norvegicus [24]): 50% |
| CC(C)(C)c1nc(OCC(=O)O)c(C#N)c(SCc2ccccc2)n1 | 86% | 85% | 82% | Reduction (Rattus norvegicus [25]): 67%; Reduction (Rattus norvegicus [26]): 46% |
| CC(C)Sc1nc(C(C)(C)C)nc(OCC(=O)O)c1C#N | 92% | 91% | 89% | Reduction (Rattus norvegicus [27]): 19%; Reduction (Rattus norvegicus [28]): 37% |
| CC(C)c1nc(SCc2ccccc2)c(C#N)c(=O)n1CC(=O)O | 96% | 98% | 94% | Reduction (Rattus norvegicus [29]): 38% |
| N#Cc1c(-c2ccccc2)nc(-c2cccc3ccccc23)n(CC(=O)O)c1=O | 84% | 68% | 29% | – |

— ChEMBL document CHEMBL1124992, “(Pyrimidinyloxy)acetic acids and pyrimidineacetic acids as a novel class of aldose reductase inhibitors” (J Med Chem, 1990)
